# A selection: hits, their analogues and other compounds. The true share with any hit is near 2.4%.
# ROMK mod – modulators of human ROMK potassium channel; Tet-inducible ROMK, thallium flux fluorescence; actives lie on both sides; B-score at 10 µM; hit rate 2% among 130,000; P48048;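 active = signal ratio slope over the read window, or its plate-corrected B-score, at least 3 SD from the plate mean, either direction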;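 also: B-score of the F/F0 ratio slope over 7 to 12 s after thallium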
# Target sequence (P48048 whole entry, looked up): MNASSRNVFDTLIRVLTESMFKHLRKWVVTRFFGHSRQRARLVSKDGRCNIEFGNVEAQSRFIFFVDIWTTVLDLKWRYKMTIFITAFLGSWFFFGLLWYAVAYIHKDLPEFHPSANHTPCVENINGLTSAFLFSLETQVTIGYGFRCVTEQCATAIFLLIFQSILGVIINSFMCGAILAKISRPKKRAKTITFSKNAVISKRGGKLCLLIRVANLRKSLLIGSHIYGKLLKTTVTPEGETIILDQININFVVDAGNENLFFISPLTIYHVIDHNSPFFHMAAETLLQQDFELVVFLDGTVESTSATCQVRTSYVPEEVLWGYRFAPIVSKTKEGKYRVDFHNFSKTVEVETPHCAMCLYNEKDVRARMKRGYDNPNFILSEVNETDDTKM
# MT stabilize HCS – stabilizes microtubules in HeLa cells; HeLa tubulin immunostaining HCS, 24 h; share of cells brighter than vehicle mean+2SD; % tubulin-high responders, % at 10 µM; AID 2205; hit rate 0.83% among 200,000;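 active = plate Z-score above 3 for both tubulin-high and condensed-nucleus cell shares, with cell loss under 80%, at 10 µM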;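 also: anti alpha tubulin signal scored within the nucleus-defined area of each cell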
# b-catenin transl – beta-catenin nuclear translocation modulation | HeLa beta-catenin nuclear translocation, immunofluorescence imaging | nuclear translocation activity, % at 5 µM | hit rate 0.3% among 190,000;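 active = nuclear translocation activity above 50% at 5 µM, with a well cell count of 50 or more; inconclusive = wells under 50 cells across six images, flagged as toxic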;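 also: per-cell ratio of nuclear to cytoplasmic median beta-catenin stain intensity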
#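 Test system: human HeLa cells, native beta-catenin. Compound dosing: 5 µM primary single dose, 0.1% DMSO, 0.02–20 µM confirmation series. Incubation: compound exposure 24 h at 37°C. Detection: beta-catenin immunostaining with DAPI counterstain, 20x imaging, 6 fields/well. Read-out basis: Nuclear/cytoplasmic beta-catenin signal ratio, % activation.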
# HSV augment – HSV replication enhancement; hit rate 0.005% among 220,000; maximum fold increase; HSV replication augmentation in cells, fold increase; in the data active = maximum fold increase above about 1.5; inconclusive = no clear call, values can overlap the other calls; tested in PC3 cells
# INS promoter inh – TRM-6 insulin promoter activity inhibition; TRM-6 cells (human fetal islet line), insulin promoter-eGFP reporter, imaging; reporter expression induced with tamoxifen; inhibition, % at 2 µM; hit rate 0.9% among 130,000; AID 1273;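 active = inhibition above the mean plus 3 SD, with well images judged a real hit on visual review, cut at about 60% in these data, passing the limit was not always enough; inconclusive = inhibition over the cutoff but images rejected on review; inactive = inhibition not above the cutoff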
# ROMK retest – confirmation of human ROMK potassium channel modulators; hit rate 54% among 3,000; shares compounds with ROMK mod; AID 1917; normalized thallium flux (F/F0 slope) at 10 µM; ROMK thallium flux, fluorescence ratio; active compounds read low;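 active = Flux at 10 µM at least 3 SD below or above vehicle control mean in one or both replicates; inconclusive = no clear call, values can overlap the other calls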
# Numbers stand for hits; n = inactive; u = inconclusive; x = not tested or not shown.
SMILES,ROMK mod,MT stabilize HCS,b-catenin transl,HSV augment,INS promoter inh,ROMK retest
O=C1N=C(N2CCN(c3cccc4ccccc34)CC2)S/C1=C/c1cccs1,x,n,n,n,n,x
Cc1[nH]c2ccccc2c1-c1csc(NC(=O)CSCCO)n1,n,n,n,n,n,x
COc1ccccc1NC(=S)N(Cc1ccco1)Cc1cc2cc(C)cc(C)c2[nH]c1=O,x,n,n,n,x,x
CCCCC1=NN2CCS(=O)(=O)N=C2S1,n,n,n,n,x,x
O=C(NNC1=Nc2cccc3cccc1c23)c1ccc(Br)cc1,-3.4,n,n,u,n,n
COc1cc(N)c(Cl)cc1C(=O)N[C@@H]1CCN(CCCOc2ccc(F)cc2)C[C@@H]1OC,x,x,n,n,x,x
CC(=O)Oc1ccc(OC(C)=O)c2c1CC(C)=C(C)C2,x,x,n,u,x,x
CC(C)c1ccc(NC(=O)C(c2ccccc2)N2CC(=O)Nc3ccccc32)cc1 (stereo unspecified),1.9,n,n,x,n,n
Cc1cccc(N2CCN(C(c3cccs3)c3nnnn3C(C)(C)C)CC2)c1C (stereo unspecified),n,n,n,n,x,x
CCCCCCCC[n+]1cccc2c3ccccc3ccc21,x,n,x,n,n,0.052
CN(C)c1cc(O)c(C(=S)Nc2ccccc2)c(N(C)C)c1,-3.3,n,x,x,n,0.063
C=CCOC(=O)C1=C(C)NC(=O)NC1c1cn(-c2ccccc2)nc1-c1cccs1 (stereo unspecified),-3.03,n,n,n,n,0.0612
CCCCc1cc(=O)oc2cc(O)cc(O)c12,n,n,n,n,x,x
O=C(NCc1cccnc1)/C(=C\c1ccc(-c2ccc(Cl)c(Cl)c2)o1)S(=O)(=O)c1ccccc1,-5.1,35,n,n,n,0.056
Cc1cc(C)cc(OCCNC(=O)C(C)N2C(=O)c3ccccc3C2=O)c1 (stereo unspecified),2.4,n,n,n,n,n
O=C(/C=C/c1ccccc1Cl)NCc1cccs1,n,n,n,n,n,x
CN(Cc1ccccc1)c1ccc2nnc(-c3ccccc3)n2n1,-3.7,n,n,x,n,0.065
COc1ccc(NC(=O)c2cc3cccc(OC)c3oc2=Nc2ccc(C(=O)O)cc2)cc1OC,-4.38,n,n,n,x,0.0543
Cc1oc(-c2ccccc2F)nc1CN1CCC(C(=O)NC2CCCCCCC2)CC1,-4.6,n,n,x,x,0.058
Cc1ccc(NC(=S)NNS(=O)(=O)c2ccc3ccccc3c2)cc1Cl,n,n,n,n,x,x
FC(F)(Cl)c1nnc2ccc(Sc3ccccn3)nn12,n,n,n,n,n,x
CC(C)OC(=O)Cn1cc(C#N)c2ccccc21,-8.8,n,n,n,x,n
COc1cc(/C=C(\C#N)C(=O)Nc2ccccc2C(=O)O)cc(Cl)c1OC,-4.58,n,n,n,x,0.0571
NC(=O)c1sc2nc(-c3cccnc3)ccc2c1N,n,x,n,n,x,x
Cc1ccc2cc(CN(Cc3ccccc3)Cc3nnnn3C3CCCC3)c(=O)[nH]c2c1,-3.03,n,n,n,n,0.0606
SMILES,ROMK mod,MT stabilize HCS,b-catenin transl,HSV augment,INS promoter inh,ROMK retest
CN(C)CC(CCC(CN(C)C)C(=O)c1ccccc1)C(=O)c1ccccc1 (stereo unspecified),-3.2,x,n,n,x,0.044
CC1CCCCC1NC(=S)NC(=O)c1sc2ccccc2c1Cl (stereo unspecified),n,n,n,n,x,x
COCCNC(=O)/C(C#N)=C/c1cccc(/C=C(\C#N)C(=O)NCCOC)c1,x,n,x,n,n,0.037
COCCC1CCCCN1Cc1cn(-c2ccccc2)nc1-c1ccc2c(c1)OCO2 (stereo unspecified),-4.9,n,n,n,x,0.052
CC1CCCC(C)N1C(=O)Cn1c(SCC(=O)NCc2ccc3c(c2)OCO3)nc2ccccc21 (stereo unspecified),-3.87,n,n,n,x,0.0608
CN(NC(=O)c1ccccc1F)c1ccc([N+](=O)[O-])cn1,n,x,n,n,x,x
COc1ccccc1OCC(=O)N(Cc1nc(-c2ccccc2)no1)C1CCCCC1,x,n,x,n,n,n
O=c1c(/C=N/OCc2ccc(Cl)cc2Cl)c[nH]n1-c1cccc(Cl)n1,n,n,n,n,x,x
N#C/C(=C/c1ccncc1)c1nc2ccccc2c(=O)[nH]1,-6.6,x,n,n,x,0.042
CCN1C(=O)/C(=C\C(=O)c2cccs2)c2cc(Br)ccc21,n,n,n,n,n,x
CCOC(=O)CSc1ccc(-c2nc3ccccc3[nH]2)cn1,x,n,n,n,n,x
O=C(Nc1ccccc1Cl)C1CCN(Cc2cnn(-c3ccccc3)c2-n2cccc2)CC1,-3.2,n,x,n,x,0.054
Cc1ccc(C2=N/C(=C\c3c(C)nn(-c4ccccc4)c3N3CCCC3)C(=O)O2)cc1,n,n,n,n,n,x
O=C(C1CCN(S(=O)(=O)c2ccc(F)cc2)CC1)N1CCOCC1,x,n,n,n,x,x
Cc1noc(C)c1COC(=O)c1ccc2c(c1)OCO2,n,n,n,n,n,x
N#C/C(=C\c1cccc(O)c1)c1nc2ccccc2o1,x,x,n,n,x,x
Cc1cc(CNCc2c(C(=O)N3CCCCCCC3)nc3ccc(Cl)cn23)nn1C,1.9,n,n,n,n,n
CN1CCN(C(=O)CSc2ccc(C(F)(F)F)cc2[N+](=O)[O-])CC1,n,n,n,n,n,x
Cc1cc2cc(C(c3nnnn3C(C)(C)C)N(Cc3ccco3)CC3CCCO3)c(=O)[nH]c2cc1C (stereo unspecified),x,n,n,n,n,x
O=C(Cc1cccs1)N1CCN(c2cccc(Cl)c2)CC1,n,n,n,n,n,x
Cc1nc2sc(C(=O)Nc3ccccc3)c(N)c2c(C)c1[N+](=O)[O-],n,n,n,n,n,x
COc1cccc(N2CCN(c3ncnc4c3cnn4-c3ccc(C)cc3C)CC2)c1,x,n,n,n,x,n
CC(Cc1ccccc1)C(=O)N(C)Cc1cccnc1 (stereo unspecified),n,n,n,n,n,x
CN1/C(=C\C=N\O)C(C)(C)c2ccccc21,n,n,n,n,x,x
CCOc1ccc(C2CC(=O)NC3=C2C(=O)CCC3)cc1 (stereo unspecified),n,n,n,n,x,x
SMILES,ROMK mod,MT stabilize HCS,b-catenin transl,HSV augment,INS promoter inh,ROMK retest
N#C/C(=C\c1ccncc1)c1nc2ccccc2c(=O)[nH]1,-4.9,n,n,n,x,0.051
O=c1c(Cc2ccccc2)c(O)ccn1Cc1ccc2c(c1)OCO2,n,n,n,n,x,x
COc1ccc(NC(=O)/C=N/O)cc1,n,n,n,n,x,x
CCn1c(=O)c2c(nc(SCC(=O)NCC3CCCO3)n2C)n(C)c1=O (stereo unspecified),x,n,n,n,n,x
CS(=O)(=O)Nc1cccc(S(=O)(=O)N2CCN(C(=O)c3ccccc3)CC2)c1,x,x,n,n,x,x
COC(=O)c1ccc(CSc2nc3ccc(S(=O)(=O)N4CCOCC4)cc3[nH]2)cc1,x,n,n,n,x,x
COc1ccccc1-c1ccc(/C=C2\C=CC(=O)O2)o1,x,x,n,n,x,0.0444
N#Cc1ccc(/C=C/C(=O)c2cccnc2)cc1,-3.3,n,n,n,x,0.045
O=C(C1CCN(Cc2ccc(F)cc2)CC1)N(CCc1ccccc1)Cc1ccccc1,-3.45,n,n,n,n,0.0462

# Compound activity from PubChem BioAssay.
